In PubChem BioAssay:
Activity calls are given as the source filed them.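 The calls were made as follows, unless noted: active = viability at or under a set limit in both replicates, limit being median viability minus 3 SD (cut at about 48% in these data, passing the limit was not always enough); inconclusive = at or under the limit in just one replicate; inactive = at or above the limit in both replicates.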

Tests used:
[1] = reducers of endogenous Her2 protein level, primary screen, SKBR3 breast tumor cells, AlphaScreen, ATP viability (AID 461;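 active = Her2 level under about 52% in both replicate screens, with viability over 70% of control, limit read from the data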;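 as to Her2 level: lower value means less Her2 protein in the cells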;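 as to viability: percent of carrier control wells set as 100% viability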); conditions: 18-24 h, measured here: SKBR3 viability, ATP luminescence, at 10 µM
[2] = biological target: Receptor tyrosine-protein kinase erbB-2 (Homo sapiens) (UniProt P04626); assay: as above; conditions: 18-24 h, at 10 µM, stronger effect = lower value
[3] = SK-BR-3 cell growth inhibitors, pilot screen, 24 h, human (AID 572;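 active = viability at or below 10% of carrier control in both of two separate runs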;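 also: compound exposure lasted between 18 and 24 h rather than exactly 24 h; 100% = carrier-treated control wells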); conditions: SK-BR-3 viability, CellTiter-Glo luminescence, at 10 µM, stronger effect = lower value
[4] = HUVEC growth inhibition – cell-based, human, primary screen (AID 575;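 active = viability at or below 30% in both replicate assays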;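 also: 100% = median of untreated cell wells with 0.1% DMSO on each plate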); conditions: HUVEC proliferation, CellTiter-Glo luminescence, 72 h; at 10 µM; stronger effect = lower value
In short: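 System: primary human umbilical vein endothelial cells; Quantity: 1250 endothelial cells in each well; Buffer or medium: supplemented EBM, 2% fetal bovine serum; Doses: one dose, 10 µM final, 0.1% DMSO; Incubation: 72 h compound incubation; Technique: ATP-based CellTiter-Glo luminescent read; Evaluation: percent of median DMSO-control luminescence; Controls: vehicle and MePR control wells.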

[5] = growth inhibitors of H69AR lung tumor, primary screen, human, duplicate replicates (AID 580); conditions: H69AR lung tumor cells viability, ATP luminescence, 72 h; at 10 µM; stronger effect = lower value;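 also: 100% = mean luminescence of untreated wells and 0% = no signal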
[6] = reversal of MRP1-mediated doxorubicin resistance, pilot screen, H69AR cells, doxorubicin co-treatment (AID 601;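 active = viability loss from added drug above about 55%, and viability with drug at most 40%, in both replicates, limit read from the data, passing the limit was not always enough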); conditions: CellTiter-Glo, 72 h, at 10 µM; for differential viability (reversal): stronger effect = higher value
[7] = 384-well plate pilot, post-Golgi transport modulator project, inhibition of yeast transport mutant growth (AID 636; in the data active = inhibition above about 31%); conditions: absorbance 615 nm, about 18 h, stronger effect = higher value
[8] = growth suppression of yeast trafficking mutant, preliminary HTS, modulators of trafficking downstream of Golgi apparatus project, 1536-format plate, OD 615 nm (AID 637; in the data active = inhibition above about 30%); conditions: yeast transport mutant growth, absorbance 615 nm, 18 h; stronger effect = higher value
[9] = H69AR cells + 2 uM doxorubicin, measured here: viability with 2 uM doxorubicin, stronger effect = lower value
[10] = H69AR cells, compound alone cytotoxicity

Chain of Receptor tyrosine-protein kinase erbB-2 (Homo sapiens) (P04626 whole entry, looked up): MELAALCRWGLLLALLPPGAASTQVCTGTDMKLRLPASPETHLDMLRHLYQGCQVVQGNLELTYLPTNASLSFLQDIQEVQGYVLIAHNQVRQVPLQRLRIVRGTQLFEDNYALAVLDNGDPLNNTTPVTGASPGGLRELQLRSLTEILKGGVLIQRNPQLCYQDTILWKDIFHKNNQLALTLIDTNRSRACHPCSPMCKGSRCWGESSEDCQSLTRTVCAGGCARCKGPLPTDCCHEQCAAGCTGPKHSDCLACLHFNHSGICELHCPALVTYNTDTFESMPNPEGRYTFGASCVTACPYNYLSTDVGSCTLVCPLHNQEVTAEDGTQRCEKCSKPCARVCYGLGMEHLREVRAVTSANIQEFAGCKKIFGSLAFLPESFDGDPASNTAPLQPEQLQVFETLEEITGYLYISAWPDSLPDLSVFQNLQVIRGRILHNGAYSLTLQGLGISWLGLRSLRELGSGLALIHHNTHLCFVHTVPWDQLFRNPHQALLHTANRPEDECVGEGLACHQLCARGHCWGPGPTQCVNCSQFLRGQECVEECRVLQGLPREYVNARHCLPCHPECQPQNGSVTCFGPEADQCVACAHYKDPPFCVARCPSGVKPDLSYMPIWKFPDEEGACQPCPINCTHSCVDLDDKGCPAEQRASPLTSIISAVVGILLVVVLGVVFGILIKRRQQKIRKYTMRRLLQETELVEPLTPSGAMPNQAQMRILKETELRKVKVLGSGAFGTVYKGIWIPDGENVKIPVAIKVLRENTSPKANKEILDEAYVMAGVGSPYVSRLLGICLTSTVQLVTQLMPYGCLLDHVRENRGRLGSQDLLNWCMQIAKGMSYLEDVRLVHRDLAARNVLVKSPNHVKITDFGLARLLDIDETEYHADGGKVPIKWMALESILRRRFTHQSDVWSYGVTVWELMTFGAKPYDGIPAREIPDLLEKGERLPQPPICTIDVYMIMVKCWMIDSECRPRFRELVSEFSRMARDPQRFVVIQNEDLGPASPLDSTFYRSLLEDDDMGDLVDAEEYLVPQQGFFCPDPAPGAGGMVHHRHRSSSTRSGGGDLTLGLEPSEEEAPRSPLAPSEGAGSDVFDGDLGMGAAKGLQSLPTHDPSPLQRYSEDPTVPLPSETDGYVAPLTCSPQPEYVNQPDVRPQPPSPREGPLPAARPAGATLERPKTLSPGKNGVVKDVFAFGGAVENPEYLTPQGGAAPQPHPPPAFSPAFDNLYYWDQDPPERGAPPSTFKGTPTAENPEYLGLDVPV

SMILES | viability [1] | Her2 level [2] | viability [3] | viability [4] | viability [5] | differential viability (reversal) ([6]; H69AR cells + 2 uM doxorubicin) | viability [6, 9] | viability [6, 10] | inhibition [7] | inhibition [8]
Cc1c(=O)n(OCc2ccccn2)c2ccccc2[n+]1[O-] | 84% | 76% (inactive) | 84% (inactive) | 105% (inactive) | 94.2% (inactive) | 8.18% (inactive) | 86% | 94.2% | -5.92% (inactive) | -1.27% (inactive)
O=C(CCCC(=O)N(CC(=O)NC1CCCCC1)Cc1ccc2c(c1)OCO2)Nc1ccccn1 | 102% | 97.5% (inactive) | 102% (inactive) | 101% (inactive) | 92.3% (inactive) | 10.4% (inactive) | 81.9% | 92.3% | -6.18% (inactive) | 0.32% (inactive)
CCOC(=O)C(NC(=O)Nc1ccccc1)(OCC)C(F)(F)F (stereo not given) | 114% | 98% (inactive) | 114% (inactive) | 84.5% (inactive) | 93.3% (inactive) | 6.82% (inactive) | 86.5% | 93.3% | -0.26% (inactive) | 12.1% (inactive)
O=C(Nn1c(C2CC2)nc2ccccc2c1=O)c1ccco1 | 109% | 108% (inactive) | 109% (inactive) | 93.9% (inactive) | 95.4% (inactive) | -0.5% (inactive) | 95.9% | 95.4% | -3.77% (inactive) | -6.39% (inactive)
O=C(CN1C(=O)c2ccccc2S1(=O)=O)NCc1ccccn1 | 94% | 92% (inactive) | 94% (inactive) | 86.1% (inactive) | 98.5% (inactive) | 0.67% (inactive) | 97.8% | 98.5% | -1.43% (inactive) | 1.11% (inactive)
CC1=C(C(=O)OCCOC(C)C)C(c2cc3c(cc2Br)OCO3)C2=C(CCCC2=O)N1 (stereo not given) | 102% | 111% (inactive) | 102% (inactive) | 86.2% (inactive) | 80.8% (inactive) | 1.89% (inactive) | 78.9% | 80.8% | -2.8% (inactive) | 6.07% (inactive)
Cc1onc(-c2ccccc2)c1C(=O)Nc1ccc(S(=O)(=O)N2CCCCC2)cc1 | 95.5% | 94.5% (inactive) | 95.5% (inactive) | 58.4% (inactive) | 88.9% (inactive) | -3.39% (inactive) | 92.3% | 88.9% | -0.77% (inactive) | 1% (inactive)
CCCCSc1cc(C)nc2ncnn12 | 98.5% | 131% (inactive) | 98.5% (inactive) | 75.2% (inactive) | 99.7% (inactive) | -1.97% (inactive) | 102% | 99.7% | 5.71% (inactive) | -0.67% (inactive)
CCSc1nnc(NC(=O)C2CCCN(S(=O)(=O)c3cnc[nH]3)C2)s1 (stereo not given) | 105% | 97.5% (inactive) | 105% (inactive) | 89.9% (inactive) | 91.3% (inactive) | 1.98% (inactive) | 89.4% | 91.3% | -2.27% (inactive) | 2.83% (inactive)
CCCCN(C)CCCNC(=O)CC1Oc2ccccc2NC1=O (stereo not given) | 86.5% | 91.5% (inactive) | 86.5% (inactive) | 104% (inactive) | 93.4% (inactive) | -7.03% (inactive) | 100% | 93.4% | -4.53% (inactive) | 2.95% (inactive)
Cc1cnc(-c2nnc(N(C)C(=O)C3CCOC3)s2)cn1 (stereo not given) | 90.5% | 89.5% (inactive) | 90.5% (inactive) | 98.2% (inactive) | 101% (inactive) | 17% (inactive) | 84.4% | 101% | -1.45% (inactive) | -10.9% (inactive)
C1CCC2=NCCCN2CC1 | 122% | 87.5% (inactive) | 122% (inactive) | 100% (inactive) | 107% (inactive) | 8.22% (inactive) | 98.4% | 107% | -7.33% (inactive) | -1.9% (inactive)
Cc1cc(C)n(-c2nc(C)nc3sc4c(c23)CCC(C)C4)n1 (stereo not given) | 92.5% | 108% (inactive) | 92.5% (inactive) | 80.8% (inactive) | 96.4% (inactive) | -0.45% (inactive) | 96.8% | 96.4% | -1.04% (inactive) | -13.8% (inactive)
O=C(COC(=O)C1=COCCO1)Nc1ccccc1Oc1ccccc1 | 113% | 95% (inactive) | 113% (inactive) | 97.8% (inactive) | 93.8% (inactive) | 5.48% (inactive) | 88.3% | 93.8% | -7.37% (inactive) | -1.64% (inactive)
COc1cc(C(=O)N2CCN(C(=O)CC(C)C)CC2)cc(OC)c1OC | 93.5% | 106% (inactive) | 93.5% (inactive) | 101% (inactive) | 91.3% (inactive) | -6.59% (inactive) | 97.9% | 91.3% | 2.63% (inactive) | 13.2% (inactive)
Cc1ccc2oc(-c3ccccc3C(=O)O)cc(=O)c2c1 | 88.5% | 84.5% (inactive) | 88.5% (inactive) | 89.3% (inactive) | 101% (inactive) | -2.34% (inactive) | 103% | 101% | -6.93% (inactive) | 6.07% (inactive)

SMILES | viability [1] | Her2 level [2] | viability [3] | viability [4] | viability [5] | differential viability (reversal) ([6]; H69AR cells + 2 uM doxorubicin) | viability [6, 9] | viability [6, 10] | inhibition [7] | inhibition [8]
CCN(CC)CCN1C(=O)C(=O)/C(=C(/O)c2c(C)[nH]c(C(=O)OC)c2C)C1c1ccco1 (stereo not given) | 88% | 105% (inactive) | 88% (inactive) | 107% (inactive) | 93.4% (inactive) | -3.21% (inactive) | 96.6% | 93.4% | -4.8% (inactive) | -0.16% (inactive)
Cc1ccc(C(=O)OCC(=O)c2ccc(Cl)s2)s1 | 93.5% | 101% (inactive) | 93.5% (inactive) | 96% (inactive) | 97.4% (inactive) | 6.55% (inactive) | 90.8% | 97.4% | -0.93% (inactive) | -10.3% (inactive)
Cc1nnc(SCC(=O)Nc2cc(C(F)(F)F)ccc2N2CCOCC2)o1 | 93% | 99% (inactive) | 93% (inactive) | 93.8% (inactive) | 86.8% (inactive) | -2.25% (inactive) | 89% | 86.8% | -0.13% (inactive) | -1.83% (inactive)
CCCCCCC(C)n1[nH]c(=O)c2c(C)cc(=O)[nH]c21 (stereo not given) | 89.5% | 107% (inactive) | 89.5% (inactive) | 77.7% (inactive) | 94.2% (inactive) | -4.37% (inactive) | 98.6% | 94.2% | -1.73% (inactive) | -7.54% (inactive)
COc1cc2[nH]c(=O)n(CCC(=O)N3CCc4ccccc4C3)c(=O)c2cc1OC | 102% | 106% (inactive) | 102% (inactive) | 116% (inactive) | 92.4% (inactive) | -2.6% (inactive) | 95% | 92.4% | -4.73% (inactive) | -2.33% (inactive)
CCOC(=O)c1c(C)c(C(=O)NCCN2CCOCC2)c(C)n1C | 89.5% | 91% (inactive) | 89.5% (inactive) | 107% (inactive) | 86.7% (inactive) | -3.83% (inactive) | 90.5% | 86.7% | -10.7% (inactive) | 1.11% (inactive)
C=Cn1nc(C)c2ccccc2c1=O | 112% | 117% (inactive) | 112% (inactive) | 105% (inactive) | 90.1% (inactive) | 4.88% (inactive) | 85.2% | 90.1% | -3.33% (inactive) | -7.83% (inactive)
Cc1csc(NC(=O)c2cc3c(s2)-c2ccccc2OC3)n1 | 91% | 92.5% (inactive) | 91% (inactive) | 75% (inactive) | 37.7% (active) | -17.7% (inactive) | 55.5% | 37.7% | -2.82% (inactive) | -1% (inactive)
Cc1ccc(-c2cc(C(=O)Nc3cc(C)ccc3C)[nH]n2)c(O)c1 | 102% | 88% (inactive) | 102% (inactive) | 109% (inactive) | 92.4% (inactive) | 2.75% (inactive) | 89.6% | 92.4% | -3.16% (inactive) | -1.9% (inactive)
Nc1ccc(C(=O)OCCCc2nc3ccccc3[nH]2)cc1 | 92% | 107% (inactive) | 92% (inactive) | 97.9% (inactive) | 99.1% (inactive) | 1.74% (inactive) | 97.4% | 99.1% | 5.41% (inactive) | -19.1% (inactive)
Cc1cc(NC(=O)COc2cccc3cccnc23)no1 | 93% | 75% (inactive) | 93% (inactive) | 102% (inactive) | 81% (inactive) | 1.54% (inactive) | 79.5% | 81% | -5.47% (inactive) | -2.79% (inactive)
C=CCn1c(C)cc(C(=O)CSc2nc3ccccc3o2)c1C | 108% | 72.5% (inactive) | 108% (inactive) | 81.2% (inactive) | 95.6% (inactive) | 10% (inactive) | 85.6% | 95.6% | -2.84% (inactive) | -3.33% (inactive)
O=C(CCc1nc2ccccc2[nH]1)Nc1ccc2c(c1)OCO2 | 79% | 126% (inactive) | 79% (inactive) | 48.6% (inactive) | 90.8% (inactive) | -2.33% (inactive) | 93.1% | 90.8% | 0.9% (inactive) | -4.33% (inactive)
CCCn1c(C)cc(C(=O)COc2ncnc3sccc23)c1C | 89% | 98.5% (inactive) | 89% (inactive) | 74.1% (inactive) | 63.8% (inactive) | -18.6% (inactive) | 82.3% | 63.8% | 1.3% (inactive) | -11.8% (inactive)
CC(n1cnnn1)C12CC3CC(CC(C3)C1)C2 (stereo not given) | 88.5% | 96% (inactive) | 88.5% (inactive) | 93.4% (inactive) | 96% (inactive) | 11.3% (inactive) | 84.7% | 96% | -1.2% (inactive) | 1.97% (inactive)
CCOc1ccccc1NC(=O)NC1CCN(CC(=O)Nc2ccc3c(c2)OCCO3)CC1 | 119% | 97% (inactive) | 119% (inactive) | 73.9% (inactive) | 86.8% (inactive) | -7.47% (inactive) | 94.3% | 86.8% | -0.39% (inactive) | 7.54% (inactive)
